Source: publication PMC11984575 (Neurobiology of Pain, 2025)
“Also recorded” adds a separate entry of the source.

Experiments:
humanized NaV1.8 rats [1] = assay: CFA-induced thermal hyperalgesia; assay type: in vivo, rat; details: one hour post dosing; for hind paw withdrawal latency vs vehicle (thermal hyperalgesia): 24 h after CFA
Method in brief: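 Male humanized NaV1.8 rats; baseline Hargreaves latency as mean of two trials, 20 s cutoff. CFA (50 μL, 1 mg/mL) given intraplantar into mid-plantar hind paw; latencies retested at 24 h. Rats then randomized to PO vehicle or test compound (1 or 10 mg/kg), or diclofenac 80 mg/kg ip. Latency read 1 h post-dose; blinded; n = 20/group; two-way ANOVA with Bonferroni; mean ± SD.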

rat NaV1.8 channels = details: cited from earlier work; for potency in rats: ref Gilchrist et al., 2024, Osteen et al., 2025
humanized NaV1.8 rats [2] = assay: Capsaicin nocifensive behavior; assay type: in vivo, rat
Method in brief: (§1)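 Male rats, humanized or wild-type Sprague-Dawley, acclimated to chamber twice beforehand and 15 min on test day. Test compound given PO 1 h before intradermal capsaicin (25 μL, 0.01 %, in ethanol/Tween80/saline 20:7:73) into left hind paw. Flinches counted over 5 min; blinded, randomized order. Wild-type: n = 10/group, Student's t-test. Humanized dose-response: per-animal % inhibition of vehicle mean fitted against unbound plasma level (tail-vein blood post-test) for in vivo IC50.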

human NaV1.1 = human NaV1.1 (Homo sapiens, UniProt P35498); assay: Automated patch clamp; assay type: cell-based
[3] = biological target: Chimera 1: NaV1.5(1–711) – NaV1.8(660–890) – NaV1.5(940–2015) (Homo sapiens, UniProt Q14524+Q9Y5Y9); assay: QPatch II sodium currents of chimeric NaV channel in FS-293 HEK cells; assay type: cell-based
Method in brief: (§2)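 Chimeric NaV1.5/NaV1.8 constructs electroporated into FS-293 HEK cells; currents recorded on QPatch II. External (mM): 150 NaCl, 5 KCl, 2 CaCl2, 1 MgCl2, 10 HEPES, 12 dextrose, pH 7.3 (NaOH), 330 Osm. Steps from −90 to +10 mV; IC50 by non-linear regression, bounds 0–1, Hill slope free.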

[4] = system: all other recombinant human NaV channel isoforms; details: highest concentrations tested (30–34 uM); ref Vardigan et al., 2024; cited from earlier work
human NaV1.2 = human NaV1.2 (Homo sapiens, UniProt Q99250); assay: Automated patch clamp; assay type: cell-based
humanized NaV1.8 rats [5] = assay: Spinal nerve ligation; assay type: in vivo, rat; details: one-hour post-dosing
Method in brief: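 Male humanized NaV1.8 rats; baseline von Frey PWT (Up-Down, plantar) <9 g excluded. Under isoflurane, L6 transverse process removed; L5 spinal nerve tightly ligated and cut. After 1 week, PWT >6 g excluded. Day 1: PO vehicle (10 % Tween 80) or 10 mg/kg; after 4-day washout and reassessment, PO vehicle or 1 mg/kg. PWT read 1 h post-dose; blinded; mixed-effects model, Bonferroni; mean ± SD.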

[6] = system: wild-type Sprague-Dawley rats; assay: Capsaicin nocifensive behavior; assay type: in vivo, rat; details: 10 mg/kg PO, 1 h before capsaicin
Method in brief: as §1

[7] = Total plasma exposure in CFA and SNL studies; assay type: in vivo, rat; details: for Total plasma exposure: SNL study, approximately 1-hour post-dosing; for concentration at 4 h: rat, plasma, po
Method in brief: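 Tail-vein blood for total plasma levels after PO test compound (1 or 10 mg/kg): in CFA rats at 4 h post-dose, in SNL rats right after mechanical testing, about 1 h post-dose.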

human NaV1.3 = human NaV1.3 (Homo sapiens, UniProt Q9NY46); assay: Automated patch clamp; assay type: cell-based
Sequence of human NaV1.3 (Q9NY46 whole entry): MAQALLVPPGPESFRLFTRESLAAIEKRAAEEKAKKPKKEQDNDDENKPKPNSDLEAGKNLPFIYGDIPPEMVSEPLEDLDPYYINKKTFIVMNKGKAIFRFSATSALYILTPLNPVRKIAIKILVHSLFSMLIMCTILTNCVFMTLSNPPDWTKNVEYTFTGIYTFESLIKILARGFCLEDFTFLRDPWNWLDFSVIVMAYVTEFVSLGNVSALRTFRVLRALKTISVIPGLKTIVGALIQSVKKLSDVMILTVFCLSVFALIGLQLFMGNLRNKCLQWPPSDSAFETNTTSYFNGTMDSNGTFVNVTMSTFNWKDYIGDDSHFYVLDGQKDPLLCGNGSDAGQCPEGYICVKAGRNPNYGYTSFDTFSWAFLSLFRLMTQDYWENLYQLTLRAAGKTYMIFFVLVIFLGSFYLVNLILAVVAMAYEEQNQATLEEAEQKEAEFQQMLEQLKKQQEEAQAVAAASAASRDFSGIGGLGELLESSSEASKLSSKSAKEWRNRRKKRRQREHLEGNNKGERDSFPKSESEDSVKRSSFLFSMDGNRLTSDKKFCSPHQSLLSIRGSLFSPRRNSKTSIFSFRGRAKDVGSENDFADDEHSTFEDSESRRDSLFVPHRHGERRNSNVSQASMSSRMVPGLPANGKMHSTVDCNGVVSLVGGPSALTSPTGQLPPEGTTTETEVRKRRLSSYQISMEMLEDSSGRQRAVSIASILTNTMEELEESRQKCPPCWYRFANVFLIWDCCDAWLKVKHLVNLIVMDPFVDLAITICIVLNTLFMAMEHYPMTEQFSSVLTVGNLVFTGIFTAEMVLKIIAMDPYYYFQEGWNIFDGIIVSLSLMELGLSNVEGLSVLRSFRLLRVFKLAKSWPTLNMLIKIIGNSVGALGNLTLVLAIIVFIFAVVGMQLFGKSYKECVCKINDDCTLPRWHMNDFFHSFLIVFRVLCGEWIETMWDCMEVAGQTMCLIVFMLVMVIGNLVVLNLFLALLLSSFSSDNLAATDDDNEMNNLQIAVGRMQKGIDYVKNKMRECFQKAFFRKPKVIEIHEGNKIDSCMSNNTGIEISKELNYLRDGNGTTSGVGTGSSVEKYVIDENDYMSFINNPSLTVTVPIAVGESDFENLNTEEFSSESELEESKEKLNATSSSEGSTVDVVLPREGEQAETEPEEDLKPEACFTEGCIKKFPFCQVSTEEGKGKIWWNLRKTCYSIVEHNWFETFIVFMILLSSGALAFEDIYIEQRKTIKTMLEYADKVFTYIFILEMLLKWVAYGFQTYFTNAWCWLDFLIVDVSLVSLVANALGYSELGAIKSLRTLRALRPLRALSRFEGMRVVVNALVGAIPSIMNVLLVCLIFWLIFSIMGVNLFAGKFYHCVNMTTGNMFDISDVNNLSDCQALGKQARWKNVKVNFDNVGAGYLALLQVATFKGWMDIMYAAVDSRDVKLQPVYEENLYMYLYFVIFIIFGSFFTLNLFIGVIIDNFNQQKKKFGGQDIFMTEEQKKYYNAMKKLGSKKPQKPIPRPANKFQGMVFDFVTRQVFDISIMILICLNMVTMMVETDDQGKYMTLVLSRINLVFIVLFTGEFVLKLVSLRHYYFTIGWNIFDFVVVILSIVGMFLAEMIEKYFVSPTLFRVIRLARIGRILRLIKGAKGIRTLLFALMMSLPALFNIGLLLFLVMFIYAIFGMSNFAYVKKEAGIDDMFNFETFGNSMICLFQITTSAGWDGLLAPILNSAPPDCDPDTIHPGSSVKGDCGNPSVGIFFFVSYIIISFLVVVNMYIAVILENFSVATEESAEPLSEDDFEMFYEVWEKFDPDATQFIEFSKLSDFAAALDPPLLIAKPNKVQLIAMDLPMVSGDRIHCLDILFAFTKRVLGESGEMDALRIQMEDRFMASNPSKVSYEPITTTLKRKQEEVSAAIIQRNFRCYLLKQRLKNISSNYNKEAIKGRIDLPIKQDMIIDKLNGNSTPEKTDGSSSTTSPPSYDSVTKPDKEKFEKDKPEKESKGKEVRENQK

[8] = biological target: Chimera 2: NaV1.8(1–399) – NaV1.5(416–1199) – NaV1.8(1148–1956) (Homo sapiens, UniProt Q14524+Q9Y5Y9); assay: QPatch II sodium currents of chimeric NaV channel in FS-293 HEK cells; assay type: cell-based; details: VSDII of NaV1.5 swapped into NaV1.8
Method in brief: as §2

human NaV1.8 [9] = biological target: T1, human NaV1.8 (Homo sapiens, UniProt Q9Y5Y9); assay: Automated patch clamp; assay type: cell-based; details: train of 10 pulses at 1 Hz vs first pulse
T1 sequence (Q9Y5Y9 whole entry): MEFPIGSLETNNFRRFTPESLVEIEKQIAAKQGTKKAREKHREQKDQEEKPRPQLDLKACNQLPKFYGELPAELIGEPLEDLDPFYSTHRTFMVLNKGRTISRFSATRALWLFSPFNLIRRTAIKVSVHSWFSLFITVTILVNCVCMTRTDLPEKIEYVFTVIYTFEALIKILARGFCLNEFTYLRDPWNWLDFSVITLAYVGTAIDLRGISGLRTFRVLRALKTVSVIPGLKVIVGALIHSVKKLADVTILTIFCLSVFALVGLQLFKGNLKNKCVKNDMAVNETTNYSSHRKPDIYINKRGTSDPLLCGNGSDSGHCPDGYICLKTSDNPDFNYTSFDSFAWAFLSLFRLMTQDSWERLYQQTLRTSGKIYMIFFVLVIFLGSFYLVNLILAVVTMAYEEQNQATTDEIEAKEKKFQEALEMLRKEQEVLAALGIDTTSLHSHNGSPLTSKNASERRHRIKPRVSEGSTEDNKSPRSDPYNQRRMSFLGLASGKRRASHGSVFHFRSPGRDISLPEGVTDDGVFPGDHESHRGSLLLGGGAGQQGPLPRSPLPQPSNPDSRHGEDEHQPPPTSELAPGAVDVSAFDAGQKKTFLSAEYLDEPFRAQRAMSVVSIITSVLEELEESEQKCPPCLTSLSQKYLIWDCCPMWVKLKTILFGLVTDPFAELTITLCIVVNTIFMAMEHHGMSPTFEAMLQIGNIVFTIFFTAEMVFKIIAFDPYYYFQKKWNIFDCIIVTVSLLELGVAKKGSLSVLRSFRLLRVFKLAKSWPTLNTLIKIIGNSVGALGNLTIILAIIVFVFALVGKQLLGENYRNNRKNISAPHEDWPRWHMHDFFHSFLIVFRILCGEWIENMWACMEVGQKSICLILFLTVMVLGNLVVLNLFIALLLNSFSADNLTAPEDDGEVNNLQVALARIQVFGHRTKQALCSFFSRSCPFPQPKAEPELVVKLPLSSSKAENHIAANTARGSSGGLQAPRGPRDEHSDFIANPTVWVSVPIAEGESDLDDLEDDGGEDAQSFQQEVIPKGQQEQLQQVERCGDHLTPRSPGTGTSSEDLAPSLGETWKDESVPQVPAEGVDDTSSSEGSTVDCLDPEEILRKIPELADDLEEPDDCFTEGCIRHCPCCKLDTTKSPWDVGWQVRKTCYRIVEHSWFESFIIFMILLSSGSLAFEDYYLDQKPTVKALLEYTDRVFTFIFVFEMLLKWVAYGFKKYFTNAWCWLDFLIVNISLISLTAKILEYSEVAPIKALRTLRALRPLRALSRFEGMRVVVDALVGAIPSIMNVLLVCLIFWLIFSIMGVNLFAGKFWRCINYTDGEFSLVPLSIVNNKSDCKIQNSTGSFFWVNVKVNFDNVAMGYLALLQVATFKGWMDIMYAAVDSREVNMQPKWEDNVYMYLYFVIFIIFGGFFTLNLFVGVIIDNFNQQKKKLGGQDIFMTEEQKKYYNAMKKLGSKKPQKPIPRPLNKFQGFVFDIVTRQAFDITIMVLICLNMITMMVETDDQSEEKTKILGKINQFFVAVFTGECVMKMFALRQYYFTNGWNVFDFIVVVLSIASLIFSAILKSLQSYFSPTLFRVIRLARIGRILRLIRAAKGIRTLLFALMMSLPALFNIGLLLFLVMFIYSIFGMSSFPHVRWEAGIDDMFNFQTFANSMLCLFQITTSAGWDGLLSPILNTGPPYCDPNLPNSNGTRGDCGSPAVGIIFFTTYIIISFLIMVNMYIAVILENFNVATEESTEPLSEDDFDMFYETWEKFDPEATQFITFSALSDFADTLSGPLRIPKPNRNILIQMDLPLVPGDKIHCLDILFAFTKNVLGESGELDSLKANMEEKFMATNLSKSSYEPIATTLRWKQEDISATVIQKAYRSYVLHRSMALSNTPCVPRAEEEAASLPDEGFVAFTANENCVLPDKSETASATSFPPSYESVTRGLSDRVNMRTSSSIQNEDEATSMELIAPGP

human NaV1.7 = human NaV1.7 (Homo sapiens, UniProt Q15858); assay: Automated patch clamp; assay type: cell-based
[10] = biological target: Chimera B: NaV1.8(1–718) – NaV1.5(771–803) – NaV1.8(752–1956) (Homo sapiens, UniProt Q14524+Q9Y5Y9); assay: QPatch II sodium currents of chimeric NaV channel in FS-293 HEK cells; assay type: cell-based; details: VSDIIS3 of NaV1.5 in NaV1.8
Method in brief: as §2

human NaV1.9 = human NaV1.9 (Homo sapiens, UniProt Q9UI33); assay: Automated patch clamp; assay type: cell-based
human NaV1.5 = human NaV1.5 (Homo sapiens, UniProt Q14524); assay: Automated patch clamp; assay type: cell-based
human NaV1.8 [11] = biological target: T1, human NaV1.8; assay type: cell-based
human NaV1.4 = human NaV1.4 (Homo sapiens, UniProt P35499); assay: Automated patch clamp; assay type: cell-based; details: vs human NaV1.8
[12] = biological target: Chimera A: NaV1.5(1–770) – NaV1.8(719–751) – NaV1.5(804–2015) (Homo sapiens, UniProt Q14524+Q9Y5Y9); assay: QPatch II sodium currents of chimeric NaV channel in FS-293 HEK cells; assay type: cell-based
Method in brief: as §2

human NaV1.6 = human NaV1.6 (Homo sapiens, UniProt Q9UQD0); assay: Automated patch clamp; assay type: cell-based
rodent NaV1.8 channel = rodent NaV1.8 channel (Rattus norvegicus, UniProt Q62968); assay type: cell-based
[13] = Rat plasma protein binding; assay type: in vitro ADME
rat SNL model = details: cited from earlier work
NaV1.8 = details: blocks more current as stimulation rate increases; ref Payne et al., 2015; cited from earlier work

**Q.** Which “thermal hyperalgesia vs vehicle” value (humanized NaV1.8 rats [1]; 80 mg/kg intraperitoneal, positive control) does the source give for `O=C(O)Cc1ccccc1Nc1c(Cl)cccc1Cl` [Diclofenac, reference compound] here?
**A.** Its value is “reversed thermal hyperalgesia”.

**Q.** With `Cc1cc(F)ccc1Oc1ncc(C(F)(F)F)cc1C(=O)Nc1cccc([S@](C)(=N)=O)c1` [LTGO-33] as the compound, how does the potency in rats (rat NaV1.8 channels) read?
**A.** Its potency in rats is “reduced potency in rats”.

**Q.** With `Cc1ccc(C(=O)Nc2ccnc(S(N)(=O)=O)c2)c(N2CCCC(F)(F)CC2)n1` [MSD199, 2-(4,4-difluoroazepan-1-yl)-6-methyl-N-(2-sulfamoylpyridin-4-yl)-nicotinamide] as the compound, how does the “nocifensive responses vs vehicle, dose-response” value (from here on “nocifensive responses vs vehicle”) (humanized NaV1.8 rats [2]; 1 mg/kg PO (Fig. 2C)) read?
**A.** Its value is “significantly lower than vehicle”.

**Q.** And the “nocifensive responses vs vehicle” value (humanized NaV1.8 rats [2]; 3 mg/kg PO (Fig. 2C))?
**A.** Its value is “significantly lower than vehicle”.

**Q.** And the “nocifensive responses vs vehicle” value (humanized NaV1.8 rats [2]; 10 mg/kg PO (Fig. 2C))?
**A.** Its value is “significantly lower than vehicle”.

**Q.** What about the “effect on capsaicin-induced nocifensive behavior” value (humanized NaV1.8 rats [2]; 10 mg/kg PO, 1 h before capsaicin (Fig. 2B), 10 mg/kg) of the same compound?
**A.** The value was “significantly blocked”.

**Q.** What about the IC50 (human NaV1.1) of the same compound?
**A.** The IC50 was > 33.6 µM.

**Q.** And the IC50 [3]?
**A.** The IC50 was 0.0011 µM.

**Q.** What about the “inhibition of all other recombinant human NaV channel isoforms” value [4] of the same compound?
**A.** Its value is “no inhibition”.

**Q.** And the IC50 (human NaV1.2)?
**A.** Its IC50 is > 33.6 µM.

**Q.** What about the “paw withdrawal thresholds vs vehicle (mechanical allodynia)” value (humanized NaV1.8 rats [5]; 1 mg/kg PO) of the same compound?
**A.** Its value is “no significant antiallodynic effects; also recorded: did not significantly alter paw withdrawal thresholds”.

**Q.** And the “paw withdrawal thresholds vs vehicle (mechanical allodynia)” value (humanized NaV1.8 rats [5]; 10 mg/kg PO)?
**A.** The value was “demonstrated significant antiallodynic effects; also recorded: significant reversal of mechanical allodynia”.

**Q.** And the “effect on capsaicin-induced nocifensive behavior” value [6]?
**A.** The value was “had no effect; also recorded: no observable impact”.

**Q.** What about the Total plasma exposure ([7]; 1 mg/kg PO) of the same compound?
**A.** The Total plasma exposure was 73.06 ± 4.71 nM.

**Q.** And the Total plasma exposure ([7]; 10 mg/kg PO)?
**A.** Its Total plasma exposure is 1117 ± 84.19 nM.

**Q.** What about the concentration at 4 h ([7]; 1 mg/kg) of the same compound?
**A.** The concentration at 4 h was 20.1 ± 5.1 nM.

**Q.** And the concentration at 4 h ([7]; 10 mg/kg)?
**A.** The concentration at 4 h was 199 ± 27.3 nM.

**Q.** What about the IC50 (human NaV1.3) of the same compound?
**A.** Its IC50 is > 33.6 µM.

**Q.** And the “sodium current inhibition, Chimera 2” value [8]?
**A.** Its value is “disruption of sodium current inhibition”.

**Q.** And the frequency dependency (human NaV1.8 [9])?
**A.** Its frequency dependency is “does not display frequency dependency”.

**Q.** And the IC50 (human NaV1.7)?
**A.** Its IC50 is > 33.6 µM.

**Q.** What about the “hind paw withdrawal latency vs vehicle (thermal hyperalgesia)” value (humanized NaV1.8 rats [1]; 1 mg/kg PO) of the same compound?
**A.** The value was “but not at 1 mg/kg, significantly increased”.

**Q.** What about the “hind paw withdrawal latency vs vehicle (thermal hyperalgesia)” value (humanized NaV1.8 rats [1]; 10 mg/kg PO) of the same compound?
**A.** The value was “significantly increased”.

**Q.** And the “potency, Chimera B” value [10]?
**A.** Its value is “abolished the potency”.

**Q.** What about the IC50 (human NaV1.9) of the same compound?
**A.** Its IC50 is > 33 µM.

**Q.** What about the IC50 (human NaV1.5) of the same compound?
**A.** The IC50 was > 33.6 µM.

**Q.** And the IC50 (human NaV1.8 [11])?
**A.** The IC50 was 0.0056 µM.

**Q.** And the “selectivity over recombinant human NaV1.4 channel” value (human NaV1.4)?
**A.** The value was ~2000 fold.

**Q.** What about the IC50 [12] of the same compound?
**A.** The IC50 was 0.0086 µM.

**Q.** And the IC50 (human NaV1.6)?
**A.** Its IC50 is > 33.6 µM.

**Q.** What about the IC50 (rodent NaV1.8 channel) of the same compound?
**A.** The IC50 was 4.83 µM.

**Q.** What about the fraction unbound [13] of the same compound?
**A.** The fraction unbound was 0.15.

**Q.** With `COc1cc(NC(=O)c2ccc(-c3ccc(Cl)cc3)o2)cc(OC)c1` [Molecule A-803467] as the compound, how does the SNL-induced mechanical allodynia (rat SNL model; rodents, ref Jarvis et al., 2007) read?
**A.** The SNL-induced mechanical allodynia was “demonstrated reversal of SNL-induced mechanical allodynia”.

**Q.** What about the “potency in wildtype rodents” value (rat NaV1.8 channels; ref Jarvis et al., 2007) of the same compound?
**A.** The value was “exhibited reduced potency in wildtype rodents”.

**Q.** For `CNC(=O)c1ccc(-c2cc(Cl)cc(Cl)c2Cl)c(N)n1` [PF-01247324], which “neuropathic pain in rat SNL model” value (rat SNL model; rat, ref Payne et al., 2015) is on record?
**A.** Its value is “reversed neuropathic pain in the rat SNL model”.

**Q.** And the frequency dependency (NaV1.8)?
**A.** The frequency dependency was “demonstrates frequency dependency”.

**Q.** Which potency in rats (rat NaV1.8 channels) does the source give for `COc1c([C@H]2[C@H](C(=O)Nc3ccnc(C(N)=O)c3)O[C@@](C)(C(F)(F)F)[C@H]2C)ccc(F)c1F` [VX-548] here?
**A.** The potency in rats was “reduced potency in rats”.
